Laboratory results as given in ChEMBL document CHEMBL1159338, “New dimeric naphthopyrones from Aspergillus niger” (J Nat Prod, 2003).
Active and inactive are the calls of the source. No cut-off for these calls is given here.

Columns and labels:
[1] = biological target: Telomerase reverse transcriptase (Homo sapiens) (UniProt O14746); experiment: Inhibition of human telomerase activity at 100 ug/mL by TRAP assay
Procedure, shortened: (§1)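 TRAP format: DMSO-dissolved samples in a 50 µL mix with HT1080 cell extract, pH 8.3 Tris-HCl/KCl/MgCl2/EGTA/Tween 20 buffer, TS primer, 50 µM each dNTP, 2 U Taq and [32P]dCTP; CX primer held under wax. Extension ran 30 min at 23 °C, then 90 °C for 90 s and 31 PCR cycles. Products were bound to DE-51 paper and scintillation-counted. Inhibition was taken relative to DMSO, minus RNase-treated extract background.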

[2] = biological target: Telomerase reverse transcriptase (Homo sapiens) (UniProt O14746); experiment: Inhibition of human telomerase activity by TRAP assay; details: concentration not given here; procedure, shortened: as §1
[3] = biological target: DNA polymerase I, thermostable (Thermus aquaticus) (UniProt P19821); experiment: Inhibition of Taq polymerase in RNase treated human HT1080 cells at 100 ug/mL by PCR; assay type: cell-based; details: HT-1080
Chain of DNA polymerase I, thermostable (Thermus aquaticus) (P19821 whole entry): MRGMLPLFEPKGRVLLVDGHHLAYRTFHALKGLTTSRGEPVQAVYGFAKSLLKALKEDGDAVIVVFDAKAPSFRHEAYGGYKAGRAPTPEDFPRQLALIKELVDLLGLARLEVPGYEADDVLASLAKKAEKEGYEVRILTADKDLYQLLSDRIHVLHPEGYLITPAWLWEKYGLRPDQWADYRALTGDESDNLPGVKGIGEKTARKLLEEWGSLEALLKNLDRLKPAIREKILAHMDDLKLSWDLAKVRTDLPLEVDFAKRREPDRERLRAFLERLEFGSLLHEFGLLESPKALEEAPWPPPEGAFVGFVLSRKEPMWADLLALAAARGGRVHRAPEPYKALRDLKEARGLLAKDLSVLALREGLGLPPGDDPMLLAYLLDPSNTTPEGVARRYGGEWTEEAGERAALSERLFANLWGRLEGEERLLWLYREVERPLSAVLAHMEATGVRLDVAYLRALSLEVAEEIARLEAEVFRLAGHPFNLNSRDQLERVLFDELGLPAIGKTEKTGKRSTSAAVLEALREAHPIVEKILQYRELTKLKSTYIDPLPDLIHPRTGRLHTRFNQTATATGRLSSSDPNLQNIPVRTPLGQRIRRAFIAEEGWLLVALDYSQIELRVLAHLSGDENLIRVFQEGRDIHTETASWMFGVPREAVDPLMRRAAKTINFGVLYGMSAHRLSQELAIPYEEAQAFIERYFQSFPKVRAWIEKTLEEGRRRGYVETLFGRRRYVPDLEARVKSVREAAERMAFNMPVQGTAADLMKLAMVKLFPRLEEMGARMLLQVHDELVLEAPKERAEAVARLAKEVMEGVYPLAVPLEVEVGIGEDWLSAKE

Chain of Telomerase reverse transcriptase (Homo sapiens) (O14746 whole entry): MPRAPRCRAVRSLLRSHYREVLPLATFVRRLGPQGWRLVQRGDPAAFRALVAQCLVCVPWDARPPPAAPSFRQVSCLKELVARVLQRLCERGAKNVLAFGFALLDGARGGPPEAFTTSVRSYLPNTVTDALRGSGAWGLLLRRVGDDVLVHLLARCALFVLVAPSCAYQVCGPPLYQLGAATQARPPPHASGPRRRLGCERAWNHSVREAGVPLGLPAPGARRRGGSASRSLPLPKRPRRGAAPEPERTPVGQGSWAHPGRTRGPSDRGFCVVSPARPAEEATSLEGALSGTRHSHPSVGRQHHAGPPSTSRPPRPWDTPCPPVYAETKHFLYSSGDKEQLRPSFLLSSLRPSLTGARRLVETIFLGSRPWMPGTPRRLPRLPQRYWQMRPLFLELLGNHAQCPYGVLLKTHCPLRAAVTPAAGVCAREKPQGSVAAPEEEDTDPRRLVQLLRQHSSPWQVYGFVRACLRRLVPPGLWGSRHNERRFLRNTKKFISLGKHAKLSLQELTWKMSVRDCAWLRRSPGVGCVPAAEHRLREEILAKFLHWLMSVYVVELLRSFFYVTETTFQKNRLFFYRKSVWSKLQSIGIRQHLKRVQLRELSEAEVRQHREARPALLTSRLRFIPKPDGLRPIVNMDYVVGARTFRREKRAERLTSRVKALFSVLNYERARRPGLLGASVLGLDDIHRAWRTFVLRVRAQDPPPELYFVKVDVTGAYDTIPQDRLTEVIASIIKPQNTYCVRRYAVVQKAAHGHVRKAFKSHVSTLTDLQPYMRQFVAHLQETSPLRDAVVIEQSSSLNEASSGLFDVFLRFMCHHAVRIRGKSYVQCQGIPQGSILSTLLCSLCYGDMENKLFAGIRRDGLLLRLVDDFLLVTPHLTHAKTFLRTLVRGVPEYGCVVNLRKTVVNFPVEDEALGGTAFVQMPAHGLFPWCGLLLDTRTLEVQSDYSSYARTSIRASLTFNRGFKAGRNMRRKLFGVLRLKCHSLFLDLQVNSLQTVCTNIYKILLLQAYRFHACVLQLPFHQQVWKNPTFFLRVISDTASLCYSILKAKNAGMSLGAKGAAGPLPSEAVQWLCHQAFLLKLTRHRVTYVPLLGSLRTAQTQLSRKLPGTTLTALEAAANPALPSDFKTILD

SMILES | Activity [1] | inhibition [2] [%] | inhibition [3] [%]
COc1cc(OC)c2c(O)c3c(=O)cc(C)oc3c(-c3c(OC)cc4cc(O)c5c(=O)cc(C)oc5c4c3OC)c2c1 | inactive | 40 | 40
COc1cc(OC)c2c(O)c3c(=O)cc(C)oc3c(-c3c(OC)cc4cc5oc(C)cc(=O)c5c(O)c4c3OC)c2c1 | inactive | 52 | 49

Second part, the molecule after the results:

Activity [1] | inhibition [2] [%] | inhibition [3] [%] | SMILES
inactive | 41 | 40 | COc1cc(OC)c2c(O)c3c(=O)cc(C)oc3c(-c3c(O)cc4cc(O)c5c(=O)cc(C)oc5c4c3OC)c2c1
inactive | – | – | COc1cc(OC)c2c(c1)c(-c1c(OC)cc3cc4oc(C)cc(=O)c4c(O)c3c1OC)c(O)c1c(=O)cc(C)oc12
inactive | – | – | COc1cc(OC)c2c(c1)c(-c1c(OC)cc3cc(O)c4c(=O)cc(C)oc4c3c1OC)c(O)c1c(=O)cc(C)oc12
